Assay results taken from ChEMBL document CHEMBL2177002, “Antifungal spectrum, in vivo efficacy, and structure-activity relationship of ilicicolin h” (ACS Med Chem Lett, 2012).
Converted amounts (≈) assume the structure as drawn. The source made the active and inactive calls. The rule behind the calls is not given here.

How the values were obtained:
[1] = tested on: Candida albicans; assay: Antifungal activity against fluconazole-resistant Candida albicans MY 2301 after 24 hrs by NCCLS broth microdilution method; type: functional; details: MY 2301, 24 h
[2] = Inhibition of Saccharomyces cerevisiae MY 2141 electron transport protein complex 2/3 using succinate as substrate assessed as decrease in oxygen consumption measured for 3 mins
[3] = tested on: Cryptococcus neoformans; assay: Antifungal activity against Cryptococcus neoformans MY 2061 infected in DBA/2 mouse assessed as reduction in spleen fungal burden at 100 mg/kg, ip bid; type: functional, organism-based; parameters: dose 100 mg/kg
Procedure, shortened: (§1)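 Mice with disseminated C. neoformans MY2061 infection (8 × 10⁵ cfu/mouse). Dosed twice daily at 100 or 50 mg/kg, oral or intraperitoneal, in 5% aqueous DMSO. Spleen burden measured as log cfu/g of spleen and compared by Excel t test (p < 0.05).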

[4] = tested on: Candida albicans; assay: Ratio of MIC for Candida albicans 6 harboring cytochrome b G37S mutant to MIC for wild type Candida albicans; type: functional
[5] = tested on: Candida albicans; assay: Ratio of MIC for Candida albicans 9 harboring cytochrome b G37D mutant to MIC for wild type Candida albicans; type: functional
[6] = tested on: Candida albicans; assay: Antifungal activity against Candida albicans MY 1055 in glycerol-based medium after 24 hrs by NCCLS broth microdilution method; type: functional; details: MY 1055, 24 h
[7] = tested on: Candida albicans; assay: Antifungal activity against Candida albicans MY 1055 infected in DBA/2 mouse assessed as reduction in kidney fungal burden at 25 to 50 mg/kg, iv tid after 24 hrs; type: functional, organism-based
Procedure, shortened: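 Abbreviated 24 h version of the disseminated C. albicans kidney-burden model in mice. Dosing intravenous, thrice daily, at total doses of 50 or 25 mg/kg/day. Kidney burden compared with controls by Excel t test (p < 0.05). ED90 expressed as mg/kg/day.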

[8] = tested on: Cryptococcus neoformans; assay: Antifungal activity against Cryptococcus neoformans MY 2061 infected in DBA/2 mouse assessed as reduction in spleen fungal burden at 50 mg/kg, po bid; type: functional, organism-based; parameters: dose 50 mg/kg; procedure, shortened: as §1
[9] = tested on: Saccharomyces cerevisiae; assay: Antifungal activity against Saccharomyces cerevisiae MY 2141 assessed as inhibition of whole cell oxygen consumption at 0.003 ug/mL after 15 mins; type: functional; details: MY 2141, 0.25 h
[10] = Inhibition of ubiquinol:cytochrome c reductase in presence of 50% mouse plasma; type: cell-free
Procedure, shortened: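 Cytochrome c reductase assay run with mouse plasma added at increasing percentages, up to 50%, to gauge the effect of plasma protein binding on inhibition.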

[11] = Inhibition of Saccharomyces cerevisiae MY 2141 electron transport protein complex 1/3 using NADH as substrate assessed as decrease in oxygen consumption measured for 3 mins
[12] = tested on: Cryptococcus neoformans; assay: Antifungal activity against Cryptococcus neoformans H 99 after 40 hrs by NCCLS broth microdilution method; type: functional; details: H 99, 40 h
[13] = Inhibition of Saccharomyces cerevisiae MY 2141 electron transport protein complex 1/3 using glycerol-3-phosphate as substrate assessed as decrease in oxygen consumption measured for 3 mins
[14] = tested on: Candida albicans; assay: Ratio of MIC for Candida albicans 16 harboring cytochrome b Q22E mutant to MIC for wild type Candida albicans; type: functional
[15] = Clearance in mouse; type: ADME, organism-based; details: in vivo
[16] = Inhibition of rat liver NADH:cytochrome c oxidoreductase
[17] = tested on: Candida albicans; assay: Antifungal activity against Candida albicans SC 53124 after 24 hrs by NCCLS broth microdilution method; type: functional; details: SC 53124, 24 h
[18] = tested on: Aspergillus flavus; assay: Antifungal activity against Aspergillus flavus MF 383 after 24 hrs by NCCLS broth microdilution method; type: functional, organism-based

C/C=C/[C@@H]1[C@H]2C[C@@H](C)CC[C@@H]2C(C)=C[C@H]1C(=O)c1c(O)c(-c2ccc(O)cc2)c[nH]c1=O [ILICICOLIN H]
MIC [1]: 0.04 mg/L (≈ 0.0923 µM)
IC50 [2]: 1 mg/L (≈ 2.31 µM)
Activity [3]: Active
Ratio [4]: 250
Ratio [5]: 250
MIC [6]: 0.025 mg/L (≈ 0.0577 µM)
Activity [7]: Active
Activity [8]: Active
inhibition at 0.003 µg/mL [9]: 100%
inhibition [10]: inactive
IC50 [11]: 0.08 mg/L (≈ 0.185 µM)
MIC [12]: 0.1 mg/L (≈ 0.231 µM)
IC50 [13]: 0.02 mg/L (≈ 0.0461 µM)
Ratio [14]: 250
clearance [15]: 0.96 L/h/kg
IC50 [16]: 1.5 mg/L (≈ 3.46 µM)
MIC [17]: 0.01 mg/L (≈ 0.0231 µM)
Activity [18]: inactive
